Reference: ChEMBL document CHEMBL1122654, “Phosphorus analogues of gamma-aminobutyric acid, a new class of anticonvulsants” (J Med Chem, 1984)
Calls of active or inactive are those of the source.

Legend:
[1] = Partition coefficient (logP); format: physicochemical; conditions: octanol/water
Rattus norvegicus = species: Rattus norvegicus; test: (§1) Displacement of [3H]GABA from GABA-B binding sites in brain homogenates (relative to 100 uM baclofen) at 100 uM; format: tissue-based
In short: (§2)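 Rat brain membrane binding (male Sprague-Dawley) using 10 nM [3H]GABA, with 100 µM isoguvacine present to block GABA-A sites. Test concentration 100 µM. Percent inhibition expressed relative to 100 µM baclofen. Mean of two separate experiments, each in triplicate.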

[2] = biological target: GABA-A receptor; anion channel (Rattus norvegicus) (UniProt O09028+P15431+P18506+P18508+P19969+P20236+P23574+P23576+P28471+P28473+P30191+P62813+P63079+P63138+Q91ZM7+Q9ES14); test: Displacement of [3H]-GABA from Gamma-aminobutyric acid A receptor binding sites in brain homogenates (relative to 1 mM GABA) at 100 uM; format: tissue-based
In short: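 Male Sprague-Dawley rat brain, frozen, homogenized in 50 mM Tris-citrate (pH 7.1 at 4 °C). Membranes treated with 0.05% Triton X-100 for 30 min at 37 °C and resuspended at 0.5–1.0 mg/mL protein. Incubated with 8 nM [3H]GABA for 5 min at 4 °C, stopped by centrifugation, and counted by scintillation. Test concentration 100 µM. Expressed as percent of the inhibition given by 1 mM GABA. Mean of two experiments, each in triplicate.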

Mus musculus [3] = test: In vivo anticonvulsant activity against electric shock induced seizures(MES) in mice 0.5 hr after ip administration; ++ indicates activity at 300 mg/kg.; format: functional, organism-based; design: dose 300 mg/kg
Mus musculus [4] = test: In vivo anticonvulsant activity against electric shock induced seizures(MES) in mice 4 hr after ip administration; + indicates activity at 600 mg/kg.; format: functional, organism-based; design: dose 600 mg/kg
Mus musculus [5] = test: In vivo neurotoxicity at 600 mg/kg, number of animals exhibiting neurotoxicity in the rotarod test / number of animals tested 4 hr; 2/2; format: toxicity, organism-based; design: dose 600 mg/kg
Mus musculus [6] = test: In vivo neurotoxicity at 600 mg/kg, number of animals exhibiting neurotoxicity in the rotarod test / number of animals tested at 0.5 hr; 4/4; format: toxicity, organism-based; design: dose 600 mg/kg
Mus musculus [7] = test: In vivo anticonvulsant activity against electric shock induced seizures(MES) in mice 0.5 hr after ip administration; inactive at 600 mg/kg; format: functional, organism-based; design: dose 600 mg/kg
Mus musculus [8] = test: In vivo anticonvulsant activity against pentylene tetrazole seizure threshold(SMC) in mice 0.5 hr after sc administration; inactive at 600 mg/kg; format: functional, organism-based; design: dose 600 mg/kg
Mus musculus [9] = test: In vivo anticonvulsant activity against pentylene tetrazole seizure threshold(SMC) in mice 4 hr after sc administration; inactive at 600 mg/kg; format: functional, organism-based; design: dose 600 mg/kg
Mus musculus [10] = test: In vivo neurotoxicity at 600 mg/kg, number of animals exhibiting neurotoxicity in the rotarod test / number of animals tested 4 hr; format: toxicity, organism-based; design: dose 600 mg/kg
Mus musculus [11] = test: In vivo neurotoxicity at 600 mg/kg, number of animals exhibiting neurotoxicity in the rotarod test / number of animals tested at 0.5 hr; format: toxicity, organism-based; design: dose 600 mg/kg
Mus musculus [12] = test: In vivo anticonvulsant activity against electric shock induced seizures(MES) in mice 4 hr after ip administration; inactive at 600 mg/kg; format: functional, organism-based; design: dose 600 mg/kg
[13] = biological target: GABA B receptor (Rattus norvegicus) (UniProt Q9Z0U4+O88871); test: as §1; format: tissue-based; in short: as §2
Mus musculus [14] = test: In vivo anticonvulsant activity against pentylene tetrazole seizure threshold(SMC) in mice 4 hr after sc administration; indicates inactive at 600 mg/kg; format: functional, organism-based; design: dose 600 mg/kg
Mus musculus [15] = test: In vivo anticonvulsant activity against pentylenetetrazole seizure threshold(SMC) in mice 0.5 hr after sc administration; indicates inactive at 600 mg/kg; format: functional, organism-based; design: dose 600 mg/kg
Mus musculus [16] = test: In vivo anticonvulsant activity against electric shock induced seizures(MES) in mice 0.5 hr after ip administration; indicates inactive at 600 mg/kg; format: functional, organism-based; design: dose 600 mg/kg
Mus musculus [17] = test: In vivo anticonvulsant activity against electric shock induced seizures(MES) in mice 4 hr after ip administration; indicates inactive at 600 mg/kg; format: functional, organism-based; design: dose 600 mg/kg
Mus musculus [18] = test: In vivo neurotoxicity at 600 mg/kg, number of animals exhibiting neurotoxicity in the rotarod test / number of animals tested at 0.5 hr; 0/4; format: toxicity, organism-based; design: dose 600 mg/kg
Mus musculus [19] = test: In vivo neurotoxicity at 600 mg/kg, number of animals exhibiting neurotoxicity in the rotarod test / number of animals tested at 4 hr; 0/2; format: toxicity, organism-based; design: dose 600 mg/kg
Mus musculus [20] = test: In vivo anticonvulsant activity against electric shock induced seizures(MES) in mice; 104-131; format: functional
Mus musculus [21] = test: In vivo neurotoxicity at 600 mg/kg, number of animals exhibiting neurotoxicity in the rotarod test / number of animals tested 4 hr; 0/2; format: toxicity, organism-based; design: dose 600 mg/kg
Mus musculus [22] = test: In vivo neurotoxicity at 600 mg/kg, number of animals exhibiting neurotoxicity in the rotarod test / number of animals tested at 0.5 hr; 1/4; format: toxicity, organism-based; design: dose 600 mg/kg

Work on COP(=S)(OC)Oc1cc(C)c([N+](=O)[O-])c(C)c1 yielded a logP [1] of 3.89.
CCCCN1C(=O)CCP1(=O)c1ccccc1 (stereo not given) gave an inhibition (Rattus norvegicus) of 67% and an inhibition [2] of 17%.
For COP(=O)(OC)Oc1ccc([N+](=O)[O-])cc1 [DIMETHYL 4-NITROPHENYL PHOSPHATE], the logP [1] was 1.27.
For CCc1cc(OP(=O)(OC)OC)ccc1[N+](=O)[O-], the logP [1] was 2.19.
CCOP(=O)(OCC)Oc1ccccc1 [PHOSPHORIC ACID DIETHYL ESTER PHENYL ESTER] showed a logP [1] of 1.64.
With CC(C)OP(=O)(OC(C)C)c1cccc(N)c1 the Anticonvulsant activity (Mus musculus [3]) was “activity at 300 mg/kg”, the Anticonvulsant activity (Mus musculus [4]) was “activity at 300 mg/kg” and the Toxicity (Mus musculus [5]) was 2. It also gave a Toxicity (Mus musculus [6]) of 4.
COP(=S)(OC)Oc1ccc([N+](=O)[O-])cc1Cl [DICAPTHON] showed a logP [1] of 3.44.
Work on COP(=O)(OC)Oc1ccc([N+](=O)[O-])c(C(C)C)c1 yielded a logP [1] of 2.57.
CCOP(=S)(OCC)Oc1ccc(SC)c(Cl)c1 gave a logP [1] of 5.06.
CCc1cc(OP(=S)(OC)OC)ccc1[N+](=O)[O-] gave a logP [1] of 3.84.
With CC(=O)Nc1ccccc1OP(=O)(Oc1ccccc1NC(C)=O)c1ccccc1 the inhibition [2] was 46%, the Anticonvulsant activity (Mus musculus [7]) was “inactive” and the Anticonvulsant activity (Mus musculus [8]) was “inactive”. The Anticonvulsant activity (Mus musculus [9]) was “inactive”, the Toxicity (Mus musculus [10]) was “Not Active” and the Toxicity (Mus musculus [11]) was “Not Active”. For the same molecule, the Anticonvulsant activity (Mus musculus [12]) was “inactive”.
For COP(=S)(OC)Oc1ccc([N+](=O)[O-])c(C)c1 [FENITROTHION], the logP [1] was 3.3.
In the case of COP(=S)(OC)Oc1ccc([N+](=O)[O-])c(C(C)C)c1, the logP [1] is reported as 4.05.
For CCOP(=O)(OCC)Oc1ccc(SC)cc1Cl, the logP [1] was 3.05.
With NCCOP(=O)(O)c1ccccc1 the inhibition [13] was 16%, the inhibition [2] was 15% and the Anticonvulsant activity (Mus musculus [14]) was “inactive”. For the same molecule, the Anticonvulsant activity (Mus musculus [15]) was “inactive”, the Anticonvulsant activity (Mus musculus [16]) was “inactive” and the Anticonvulsant activity (Mus musculus [17]) was “inactive”. For the same molecule, the Toxicity (Mus musculus [18]) was 0 and the Toxicity (Mus musculus [19]) was 0.
CN1C(=O)CC(c2ccccc2)C1=O (stereo not given) [PHENSUXIMIDE] gave an ED50 (Mus musculus [20]) of 112 mg/kg.
With CCOP(=O)(OCC)Oc1ccc([N+](=O)[O-])cc1 [PARAOXON] the logP [1] was 1.64.
CCOP(=O)(CCCN)OCC gave a Toxicity (Mus musculus [21]) of 0 and a Toxicity (Mus musculus [22]) of 1.
Molecule COP(=O)(OC)Oc1ccc([N+](=O)[O-])c(Cl)c1 has a logP [1] of 1.83.
For CC(=O)Nc1ccccc1OP(=O)(Oc1ccccc1)Oc1ccccc1, the inhibition [13] was 36%, the inhibition [2] was 54% and the Anticonvulsant activity (Mus musculus [7]) was “inactive”. For the same molecule, the Anticonvulsant activity (Mus musculus [8]) was “inactive”, the Anticonvulsant activity (Mus musculus [9]) was “inactive” and the Toxicity (Mus musculus [10]) was “Not Active”. For the same molecule, the Toxicity (Mus musculus [11]) was “Not Active” and the Anticonvulsant activity (Mus musculus [12]) was “inactive”.
